Key:
[1] = molecular target: Glycogen synthase kinase-3 beta (Homo sapiens) (UniProt P49841); assay: Inhibition of GSK3beta (unknown origin) assessed as residual activity at 1 uM relative to control
[2] = molecular target: CDK9/cyclin T1 (Homo sapiens) (UniProt O60563+P50750); assay: Inhibition of CDK9/Cyclin T1 (unknown origin) assessed as residual activity at 1 uM relative to control; type: protein-complex assay
[3] = Volume of distribution at steady state in Sprague-Dawley rat at 5 mg/kg, iv measured upto 24 hrs by LC/MS/MS analysis; type: ADME, organism-based; details: in vivo, read-out: Vdss
[4] = Cmax in Sprague-Dawley rat at 20 mg/kg, po measured upto 24 hrs by LC/MS/MS analysis; type: ADME, organism-based; parameters: route oral, dose 20 mg/kg, time <=24; details: in vivo
[5] = Cmax in BALB/c mouse at 2 mg/kg, iv measured upto 24 hrs by LC/MS/MS analysis; type: ADME, organism-based; parameters: route intravenous, dose 2 mg/kg, time <=24; details: in vivo
[6] = Cmax in BALB/c mouse at 10 mg/kg, po measured upto 24 hrs by LC/MS/MS analysis; type: ADME, organism-based; parameters: route oral, dose 10 mg/kg, time <=24; details: in vivo
[7] = Tmax in Sprague-Dawley rat at 20 mg/kg, po measured upto 24 hrs by LC/MS/MS analysis; type: ADME, organism-based; details: in vivo
[8] = Tmax in BALB/c mouse at 2 mg/kg, iv measured upto 24 hrs by LC/MS/MS analysis; type: ADME, organism-based; details: in vivo
[9] = Tmax in BALB/c mouse at 10 mg/kg, po measured upto 24 hrs by LC/MS/MS analysis; type: ADME, organism-based; details: in vivo
[10] = Half life in Sprague-Dawley rat at 5 mg/kg, iv measured upto 24 hrs by LC/MS/MS analysis; type: ADME, organism-based; details: in vivo
[11] = Half life in Sprague-Dawley rat at 20 mg/kg, po measured upto 24 hrs by LC/MS/MS analysis; type: ADME, organism-based; details: in vivo
[12] = AUC in Sprague-Dawley rat at 20 mg/kg, po measured upto 24 hrs by LC/MS/MS analysis; type: ADME, organism-based; parameters: route oral, dose 20 mg/kg, time <=24; details: in vivo
[13] = Dissociation constant, pKa of the compound by fast UV-spectrometric titration method; type: physicochemical
[14] = molecular target: Macrophage colony-stimulating factor 1 receptor (Homo sapiens, UniProt P07333); assay: Inhibition of human CSF1R at 1 uM using KKKSPGEYVNIEFG as substrate incubated for 40 mins in presence of [gamma-33ATP] by scintillation counting based radiometry assay relative to control
Macrophage colony-stimulating factor 1 receptor, sequence (P07333 whole entry): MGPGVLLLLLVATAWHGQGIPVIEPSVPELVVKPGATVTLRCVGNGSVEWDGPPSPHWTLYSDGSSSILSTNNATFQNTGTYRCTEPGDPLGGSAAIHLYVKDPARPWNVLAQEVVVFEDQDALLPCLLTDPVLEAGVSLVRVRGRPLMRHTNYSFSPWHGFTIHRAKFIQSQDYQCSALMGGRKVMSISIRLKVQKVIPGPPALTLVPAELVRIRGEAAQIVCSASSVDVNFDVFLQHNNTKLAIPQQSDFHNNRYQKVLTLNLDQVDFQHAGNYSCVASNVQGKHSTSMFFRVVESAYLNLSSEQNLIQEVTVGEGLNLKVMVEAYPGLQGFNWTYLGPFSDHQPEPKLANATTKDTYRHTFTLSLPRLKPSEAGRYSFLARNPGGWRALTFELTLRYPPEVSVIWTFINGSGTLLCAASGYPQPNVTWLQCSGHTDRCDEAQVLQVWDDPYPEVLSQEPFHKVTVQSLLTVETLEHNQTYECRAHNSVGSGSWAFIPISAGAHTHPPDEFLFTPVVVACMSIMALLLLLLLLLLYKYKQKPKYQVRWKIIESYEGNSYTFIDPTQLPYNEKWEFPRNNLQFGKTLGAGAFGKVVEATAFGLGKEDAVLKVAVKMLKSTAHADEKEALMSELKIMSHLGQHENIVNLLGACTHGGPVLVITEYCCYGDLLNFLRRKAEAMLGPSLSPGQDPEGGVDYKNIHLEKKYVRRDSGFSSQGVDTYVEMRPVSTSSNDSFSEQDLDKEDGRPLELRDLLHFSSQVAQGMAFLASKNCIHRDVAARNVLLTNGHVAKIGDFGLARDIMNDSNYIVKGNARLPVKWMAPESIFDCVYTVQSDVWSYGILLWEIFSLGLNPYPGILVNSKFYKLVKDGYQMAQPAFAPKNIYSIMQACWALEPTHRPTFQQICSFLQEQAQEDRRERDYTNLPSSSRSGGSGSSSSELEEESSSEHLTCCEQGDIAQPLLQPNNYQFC

[15] = molecular target: T1, Receptor-type tyrosine-protein kinase FLT3 (Homo sapiens, UniProt P36888); assay: Inhibition of human FLT3 using EAIYAAPFAKKK as substrate incubated for 40 mins in presence of [gamma-33ATP] by scintillation counting based radiometry assay
T1 sequence (P36888 whole entry): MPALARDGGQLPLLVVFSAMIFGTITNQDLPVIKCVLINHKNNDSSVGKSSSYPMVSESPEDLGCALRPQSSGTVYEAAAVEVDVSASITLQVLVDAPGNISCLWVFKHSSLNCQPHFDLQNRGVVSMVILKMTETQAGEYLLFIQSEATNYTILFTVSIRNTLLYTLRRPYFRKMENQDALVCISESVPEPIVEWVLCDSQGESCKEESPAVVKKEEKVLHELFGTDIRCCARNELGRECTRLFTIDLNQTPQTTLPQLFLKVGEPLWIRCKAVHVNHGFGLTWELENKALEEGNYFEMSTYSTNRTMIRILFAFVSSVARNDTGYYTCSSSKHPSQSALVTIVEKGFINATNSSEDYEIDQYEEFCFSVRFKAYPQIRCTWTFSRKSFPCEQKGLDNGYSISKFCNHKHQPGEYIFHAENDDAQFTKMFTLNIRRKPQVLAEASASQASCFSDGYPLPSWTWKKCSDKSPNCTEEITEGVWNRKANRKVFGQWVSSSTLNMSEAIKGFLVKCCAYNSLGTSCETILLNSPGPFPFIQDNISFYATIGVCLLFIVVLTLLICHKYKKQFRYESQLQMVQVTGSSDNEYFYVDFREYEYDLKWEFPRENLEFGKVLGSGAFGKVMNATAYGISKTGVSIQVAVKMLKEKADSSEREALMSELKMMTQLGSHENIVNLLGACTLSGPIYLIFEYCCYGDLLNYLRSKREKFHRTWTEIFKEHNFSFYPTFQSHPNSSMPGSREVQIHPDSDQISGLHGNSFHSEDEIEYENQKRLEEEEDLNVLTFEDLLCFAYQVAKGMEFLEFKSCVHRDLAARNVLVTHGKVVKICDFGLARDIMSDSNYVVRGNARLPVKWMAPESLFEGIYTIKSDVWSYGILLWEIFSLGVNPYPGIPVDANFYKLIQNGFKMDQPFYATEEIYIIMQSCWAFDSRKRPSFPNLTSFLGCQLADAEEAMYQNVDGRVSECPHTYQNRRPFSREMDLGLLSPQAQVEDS

A2780 = assay: Antiproliferative activity against human A2780 cells assessed as growth inhibition incubated for 72 hrs by MTT assay; type: functional
U-937 = assay: Antiproliferative activity against human U937 cells assessed as growth inhibition incubated for 72 hrs by MTT assay; type: functional
MV4-11 [16] = assay: Induction of apoptosis in human MV4-11 cells assessed as late apoptotic cells at 3 uM after 72 hrs by Annexin V FITC/PI staining based flow cytometry analysis (reference value: 3.41%); type: functional
MV4-11 [17] = assay: Induction of apoptosis in human MV4-11 cells assessed as necrotic cells at 3 uM after 72 hrs by Annexin V FITC/PI staining based flow cytometry analysis (reference value: 0.23%); type: functional
MV4-11 [18] = assay: Induction of apoptosis in human MV4-11 cells assessed as early apoptotic cells at 10 uM after 72 hrs by Annexin V FITC/PI staining based flow cytometry analysis (reference value: 2.73%); type: functional
MV4-11 [19] = assay: Induction of cell cylce arrest in human MV4-11 cells assessed as accumulation of cells at G2 phase at 10 uM after 72 hrs by RNase A/propidium iodide staining based flow cytometry (reference value: 12.61%); type: functional
Summary of the method: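 MV4-11 cells were seeded at 8 × 10⁴, held overnight at 37 °C with 5% CO2, then treated 72 h at 3 or 10 µM against a DMSO diluent control. Pellets were fixed in 70% ethanol on ice for 15 min, then stained 1 h at room temperature with PI, 0.1 mg/mL RNase A and 0.05% Triton X-100. Sub-G1, G1, S and G2/M fractions were read by flow cytometry.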

[20] = molecular target: Protein kinase C theta (Homo sapiens) (UniProt Q04759); assay: Inhibition of PKC theta (unknown origin) assessed as residual activity at 1 uM relative to control
Protein kinase C theta (Homo sapiens), sequence (Q04759 whole entry, looked up): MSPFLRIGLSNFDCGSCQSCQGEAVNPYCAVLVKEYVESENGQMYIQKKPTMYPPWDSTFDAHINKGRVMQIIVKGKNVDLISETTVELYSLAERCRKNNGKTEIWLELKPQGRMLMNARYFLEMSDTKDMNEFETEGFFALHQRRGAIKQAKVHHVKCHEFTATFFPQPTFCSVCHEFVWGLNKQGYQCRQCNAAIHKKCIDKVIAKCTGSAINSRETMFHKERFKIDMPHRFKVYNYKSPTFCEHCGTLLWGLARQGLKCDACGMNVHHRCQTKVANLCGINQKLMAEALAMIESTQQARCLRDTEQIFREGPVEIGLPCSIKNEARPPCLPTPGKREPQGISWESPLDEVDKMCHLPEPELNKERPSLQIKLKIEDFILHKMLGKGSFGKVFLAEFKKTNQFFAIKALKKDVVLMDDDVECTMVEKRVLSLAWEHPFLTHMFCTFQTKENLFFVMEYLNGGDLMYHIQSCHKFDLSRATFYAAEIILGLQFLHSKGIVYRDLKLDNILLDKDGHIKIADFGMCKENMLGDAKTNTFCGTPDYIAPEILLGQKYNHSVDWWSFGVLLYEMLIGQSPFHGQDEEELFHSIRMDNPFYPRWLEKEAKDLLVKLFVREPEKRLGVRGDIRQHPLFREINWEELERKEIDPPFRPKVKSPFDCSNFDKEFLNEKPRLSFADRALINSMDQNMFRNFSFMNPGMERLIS

CDK8/Cyclin C = CDK8/Cyclin C (Homo sapiens, UniProt P49336); assay: Inhibition of CDK8/Cyclin C (unknown origin) using RBER-CHKtide as substrate in presence of [33P]gammaATP incubated for 60 mins by microplate scintillation counter analysis
CDK8/Cyclin C, sequence (P49336 whole entry): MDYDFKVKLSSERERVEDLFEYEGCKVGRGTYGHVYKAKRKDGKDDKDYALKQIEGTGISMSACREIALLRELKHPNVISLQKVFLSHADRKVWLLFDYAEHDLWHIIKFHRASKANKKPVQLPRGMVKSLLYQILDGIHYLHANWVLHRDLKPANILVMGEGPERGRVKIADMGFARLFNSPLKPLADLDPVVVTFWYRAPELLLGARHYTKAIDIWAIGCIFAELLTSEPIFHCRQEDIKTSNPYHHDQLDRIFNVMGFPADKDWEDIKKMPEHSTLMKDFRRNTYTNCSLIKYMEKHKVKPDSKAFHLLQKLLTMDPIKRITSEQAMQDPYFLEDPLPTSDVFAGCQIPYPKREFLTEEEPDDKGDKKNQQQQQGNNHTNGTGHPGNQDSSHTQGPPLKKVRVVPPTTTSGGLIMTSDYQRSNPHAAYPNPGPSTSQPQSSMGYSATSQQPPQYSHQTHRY
CDK8/Cyclin C, sequence (P24863 whole entry, further chain): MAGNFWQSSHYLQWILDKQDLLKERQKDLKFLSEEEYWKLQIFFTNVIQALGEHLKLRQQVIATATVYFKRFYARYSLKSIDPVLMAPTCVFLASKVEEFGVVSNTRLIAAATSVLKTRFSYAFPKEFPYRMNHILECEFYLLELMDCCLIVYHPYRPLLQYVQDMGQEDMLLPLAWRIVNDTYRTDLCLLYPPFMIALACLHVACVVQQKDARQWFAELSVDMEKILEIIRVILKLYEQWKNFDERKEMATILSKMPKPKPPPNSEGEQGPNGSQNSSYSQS

Glycogen synthase kinase-3 beta (Homo sapiens), sequence (P49841 whole entry, looked up): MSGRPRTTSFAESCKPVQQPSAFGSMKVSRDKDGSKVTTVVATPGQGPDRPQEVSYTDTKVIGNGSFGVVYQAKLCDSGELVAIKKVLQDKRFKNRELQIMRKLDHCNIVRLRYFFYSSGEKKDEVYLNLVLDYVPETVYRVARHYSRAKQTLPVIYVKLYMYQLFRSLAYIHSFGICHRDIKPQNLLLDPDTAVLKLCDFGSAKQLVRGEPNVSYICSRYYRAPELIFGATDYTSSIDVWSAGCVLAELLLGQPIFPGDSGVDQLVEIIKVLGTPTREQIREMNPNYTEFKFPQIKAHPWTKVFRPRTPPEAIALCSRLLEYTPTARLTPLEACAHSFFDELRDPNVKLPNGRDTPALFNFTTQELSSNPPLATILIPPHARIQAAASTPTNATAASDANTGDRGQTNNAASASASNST

- Activity [1]: 61%
- Activity [2]: 61%
- Vd [3]: 1.57 L/kg
- Cmax [4]: 3.2 µM
- Cmax [5]: 4.16 µM
- Cmax [6]: 2230 nM
- Tmax [7]: 4 h
- Tmax [8]: 3 min
- Tmax [9]: 20.4 min
- half-life [10]: 87 min
- half-life [11]: 419 min
- AUC at 24 h [12]: 25.1 µM·h
- pKa [13]: 5.27
- inhibition [14]: > 50%
- Ki [15]: 242 nM
- GI50 (A2780): 5.31 µM
- GI50 (U-937): 4.88 µM
- Activity [20]: 61%
- Ki (CDK8/Cyclin C): 9 nM
SMILES: Nc1ncc(-c2cc3ccccc3o2)c(N2CCC3(CCNC3=O)CC2)c1Cl
- Activity (MV4-11 [16]): 8.24%
- Activity (MV4-11 [17]): 0.42%
- Activity (MV4-11 [18]): 1.96%
- Activity (MV4-11 [19]): 1.83%
